ChEMBL document CHEMBL1136914, “Synthesis and structure-activity relationships of bengazole A analogs” (2009)
Converted amounts (≈) assume the structure as drawn. The source made the active and inactive calls. No cut-off for these calls is given here.

Assays:
Candida albicans [1] = assay: Antifungal activity against Candida albicans isolate 96-489 up to 300 ug/disk by paper disk diffusion assay; format: functional, organism-based
Method in brief: (§1)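 Disk diffusion on agar; test material applied as μg per paper disk (doses up to 300 μg/disk); activity read as zone of growth inhibition in mm.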

Candida albicans [2] = assay: Antifungal activity against Candida albicans ATCC 14503 up to 300 ug/disk by paper disk diffusion assay; format: functional, organism-based; method in brief: as §1
Nakaseomyces glabratus [3] = assay: Antifungal activity against Candida glabrata up to 300 ug/disk by paper disk diffusion assay; format: functional, organism-based; method in brief: as §1
Pichia kudriavzevii [4] = assay: Antifungal activity against Candida krusei up to 300 ug/disk by paper disk diffusion assay; format: functional, organism-based; method in brief: as §1
Candida albicans [5] = assay: Antifungal activity against Candida albicans ATCC 14503 at 300 ug/disk by disk diffusion assay; format: functional; details: read-out: IZ; method in brief: as §1
Pichia kudriavzevii [6] = assay: Antifungal activity against Candida krusei at 300 ug/disk by disk diffusion assay; format: functional; details: read-out: IZ; method in brief: as §1
Candida albicans [7] = assay: Antifungal activity against Candida albicans isolate 96-489 at 300 ug/disk by disk diffusion assay; format: functional; details: read-out: IZ
Method in brief: (§2)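 Agar disk diffusion against a panel of five Candida species, including fluconazole-resistant strains. Compound was applied per disk at doses up to 300 μg/disk. Activity was read as the diameter of the zone of growth inhibition, in mm.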

Candida albicans [8] = assay: Antifungal activity against fluconazole-resistant Candida albicans CDFR1 […]; format: functional
Nakaseomyces glabratus [9] = assay: Antifungal activity against fluconazole-resistant Candida glabrata at 300 ug/disk by disk diffusion assay; format: functional; details: read-out: IZ; method in brief: as §2
Candida albicans [10] = assay: Antifungal activity against fluconazole-resistant Candida albicans CDFR1 at 300 ug/disk by disk diffusion assay; format: functional; details: read-out: IZ; method in brief: as §2
Pichia kudriavzevii [11] = assay: Antifungal activity against Candida krusei after 48 hrs by microbroth dilution method; format: functional
Method in brief: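 Microbroth dilution MIC in RPMI medium at 37 °C, with incubation extended to 48 h; MIC given in μg/mL.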

Candida albicans [12] = assay: Antifungal activity against Candida albicans isolate 96-489 after 24 hrs by microbroth dilution method; format: functional; details: isolate 96-489, 24 h
Method in brief: (§3)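 Microbroth dilution MIC in RPMI medium, incubated at 37 °C for 24 h; MIC reported in μg/mL.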

Candida albicans [13] = assay: Antifungal activity against Candida albicans ATCC 14503 after 24 hrs by microbroth dilution method; format: functional; details: ATCC 14503, 24 h; method in brief: as §3
Nakaseomyces glabratus [14] = assay: Antifungal activity against fluconazole-resistant Candida glabrata at 10 ug/disk by disk diffusion assay; format: functional; details: read-out: IZ; method in brief: as §2
Pichia kudriavzevii [15] = assay: Antifungal activity against Candida krusei at 10 ug/disk by disk diffusion assay; format: functional; details: read-out: IZ; method in brief: as §1
Candida albicans [16] = assay: Antifungal activity against Candida albicans isolate 96-489 at 10 ug/disk by disk diffusion assay; format: functional; details: read-out: IZ; method in brief: as §1
Candida albicans [17] = assay: Antifungal activity against fluconazole-resistant Candida albicans CDFR1 at 10 ug/disk by disk diffusion assay; format: functional; details: read-out: IZ; method in brief: as §2
Candida albicans [18] = assay: Antifungal activity against Candida albicans ATCC 14503; format: functional
Escherichia coli = assay: Antibacterial activity against Escherichia coli; format: functional, organism-based
Staphylococcus aureus = assay: Antibacterial activity against Staphylococcus aureus; format: functional, organism-based
Pseudomonas aeruginosa = assay: Antibacterial activity against Pseudomonas aeruginosa; format: functional, organism-based
Candida albicans [19] = assay: Antifungal activity against Candida albicans ATCC 14503 at 10 ug/disk by disk diffusion assay; format: functional; details: read-out: IZ; method in brief: as §2
Candida albicans [20] = assay: Antifungal activity against Candida albicans ATCC 14503 at 5 ug/disk by disk diffusion assay; format: functional; details: read-out: IZ; method in brief: as §1
Nakaseomyces glabratus [21] = assay: Antifungal activity against fluconazole-resistant Candida glabrata at 5 ug/disk by disk diffusion assay; format: functional; details: read-out: IZ; method in brief: as §2
Pichia kudriavzevii [22] = assay: Antifungal activity against Candida krusei at 5 ug/disk by disk diffusion assay; format: functional; details: read-out: IZ; method in brief: as §1
Candida albicans [23] = assay: Antifungal activity against Candida albicans isolate 96-489 at 5 ug/disk by disk diffusion assay; format: functional; details: read-out: IZ; method in brief: as §1
Candida albicans [24] = assay: Antifungal activity against fluconazole-resistant Candida albicans CDFR1 at 5 ug/disk by disk diffusion assay; format: functional; details: read-out: IZ; method in brief: as §2

Row | SMILES | Activity (Candida albicans [1]) | Activity (Candida albicans [2]) | Activity (Nakaseomyces glabratus [3]) | Activity (Pichia kudriavzevii [4]) | zone of inhibition at 300 µg/disc (Candida albicans [5]) [mm] | zone of inhibition at 300 µg/disc (Pichia kudriavzevii [6]) [mm] | zone of inhibition at 300 µg/disc (Candida albicans [7]) [mm] | MIC (Candida albicans [8]) [µg/mL] | zone of inhibition at 300 µg/disc (Nakaseomyces glabratus [9]) [mm] | further results
1 | CCCCCCCCCCCCCC(=O)OC(c1ccccc1)c1nc(C(O)CCC)co1 (stereo not given) | inactive | inactive | inactive | inactive | – | – | – | – | – | –
2 | COc1ccc(C(O)c2cnc(SC)o2)cc1 (stereo not given) | – | – | – | – | 8 | 0 | 0 | – | – | –
3 | CCCCCCCCCCCCCC(=O)OC(c1ccco1)c1nc(C(O)CCC)co1 (stereo not given) | inactive | inactive | inactive | inactive | – | – | – | – | – | –
4 | CSc1ncc(C(O)C(C)(C)C)o1 (stereo not given) | – | – | – | – | – | 0 | – | – | – | –
5 | CCCCCCCCCCCCCC(=O)OC(c1cnco1)C(C)(C)C (stereo not given) | – | – | – | – | 0 | 0 | 0 | > 32 | 0 | zone of inhibition at 300 µg/disc (Candida albicans [10]): 0 mm
6 | C[C@@H](O[Si](C)(C)C(C)(C)C)[C@@H]1OC(C)(C)O[C@@H]1C[C@@H](O)c1cocn1 | – | – | – | – | 8 | 0 | 0 | > 32 | 0 | zone of inhibition at 300 µg/disc (Candida albicans [10]): 0 mm
7 | CCCCCCCCCCCCCC(=O)OC(c1ccco1)c1nc(C(CCC)O[Si](C)(C)C(C)(C)C)co1 (stereo not given) | inactive | inactive | inactive | inactive | – | – | – | – | – | –
8 | CSc1ncc(C(O)c2ccccc2)o1 (stereo not given) | – | – | – | – | 10 | 9 | – | – | – | –
9 | CCCCCCCCCCCCCC(=O)OC(c1ccccc1)c1nc(C(CCC)O[Si](C)(C)C(C)(C)C)co1 (stereo not given) | inactive | inactive | inactive | inactive | – | – | – | – | – | –
10 | CCCCCCCCCCCCCC(=O)OC(c1cnco1)c1nc(C(O)CCC)co1 (stereo not given) | inactive | inactive | inactive | inactive | – | – | – | – | – | –
11 | OC(c1ccccc1)c1cnco1 (stereo not given) | – | – | – | – | 10 | 9 | – | – | – | –
12 | CCCCCCCCCCCCCC(=O)OC(c1cnco1)c1nc(C(CCC)O[Si](C)(C)C(C)(C)C)co1 (stereo not given) | inactive | inactive | inactive | inactive | – | – | – | – | – | –
13 | CCCCCCCCCCCCCC(=O)OC(c1ccc2ccccc2c1)c1cnco1 (stereo not given) | – | – | – | – | – | – | – | – | – | MIC (Pichia kudriavzevii [11]): > 64 µg/mL; MIC (Candida albicans [12]): > 64 µg/mL; MIC (Candida albicans [13]): > 64 µg/mL
14 | CCCCCCCCCCCCCC(=O)O[C@@H](c1cnco1)c1nc([C@@H](O)C[C@@H](O)[C@@H](O)[C@@H](C)O)co1 [BENGAZOLE A] | – | – | – | – | – | – | – | > 32 | – | zone of inhibition at 10 µg/disc (Nakaseomyces glabratus [14]): 15 mm; zone of inhibition at 10 µg/disc (Pichia kudriavzevii [15]): 35 mm; zone of inhibition at 10 µg/disc (Candida albicans [16]): 15 mm; zone of inhibition at 10 µg/disc (Candida albicans [17]): 50 mm; MIC (Candida albicans [12]): 1 µg/mL (≈ 1.91 µM); MIC (Candida albicans [13]): 1 µg/mL (≈ 1.91 µM); MIC (Candida albicans [18]): 1 µg/mL (≈ 1.91 µM); Activity (Escherichia coli): inactive; Activity (Staphylococcus aureus): inactive; Activity (Pseudomonas aeruginosa): inactive; zone of inhibition at 10 µg/disc (Candida albicans [19]): 50 mm
15 | O=Cc1cocn1 | – | – | – | – | – | – | – | > 32 | 10 | –
16 | CCCCCCCCCCCCCC(=O)OC(c1cnc(SC)o1)C(C)(C)C (stereo not given) | – | – | – | – | 0 | 0 | 0 | > 32 | 0 | zone of inhibition at 300 µg/disc (Candida albicans [10]): 0 mm
17 | CCCC(O[Si](C)(C)C(C)(C)C)c1coc(C(O)c2ccco2)n1 (stereo not given) | inactive | inactive | inactive | inactive | – | – | – | – | – | –
18 | OC(c1ccc2ccccc2c1)c1cnco1 (stereo not given) | – | – | – | – | 10 | 7.5 | – | – | – | MIC (Pichia kudriavzevii [11]): > 64 µg/mL; MIC (Candida albicans [12]): 32 µg/mL (≈ 142 µM); MIC (Candida albicans [13]): > 64 µg/mL
19 | CCCCCCCCCCCCCC(=O)OC(c1ccccc1)c1cnco1 (stereo not given) | – | – | – | – | 0 | 0 | 0 | > 32 | 0 | zone of inhibition at 300 µg/disc (Candida albicans [10]): 0 mm
20 | CSc1ncc(C(O)c2ccc(Br)cc2)o1 (stereo not given) | – | – | – | – | 13 | 9 | 12 | – | – | MIC (Pichia kudriavzevii [11]): 4 µg/mL (≈ 13.3 µM); MIC (Candida albicans [12]): 8 µg/mL (≈ 26.7 µM); MIC (Candida albicans [13]): 4 µg/mL (≈ 13.3 µM)
21 | CCCC(O[Si](C)(C)C(C)(C)C)c1coc(C(O)c2ccccc2)n1 (stereo not given) | inactive | inactive | inactive | inactive | – | – | – | – | – | –
22 | CC(C)(C)C(O)c1cocn1 (stereo not given) | – | – | – | – | 0 | 0 | 0 | > 32 | 0 | zone of inhibition at 300 µg/disc (Candida albicans [10]): 0 mm
23 | CCCCCCCCCCCCCC(=O)OC(c1ccc(Br)cc1)c1cnc(SC)o1 (stereo not given) | – | – | – | – | 0 | 0 | 0 | > 32 | 0 | MIC (Pichia kudriavzevii [11]): > 64 µg/mL; MIC (Candida albicans [12]): > 64 µg/mL; MIC (Candida albicans [13]): > 64 µg/mL; zone of inhibition at 300 µg/disc (Candida albicans [10]): 0 mm
24 | C[C@@H]1[C@H](O)[C@@H](C)/C=C/C=C/C=C/C=C/C=C/C=C/C=C/[C@H](O[C@@H]2O[C@H](C)[C@@H](O)[C@H](N)[C@@H]2O)C[C@@H]2O[C@](O)(C[C@@H](O)C[C@@H](O)[C@H](O)CC[C@@H](O)C[C@@H](O)CC(=O)O[C@H]1C)C[C@H](O)[C@H]2C(=O)O [AMPHOTERICIN B] | – | – | – | – | – | – | – | > 32 | – | zone of inhibition at 5 µg/disc (Candida albicans [20]): 22 mm; zone of inhibition at 5 µg/disc (Nakaseomyces glabratus [21]): 19 mm; zone of inhibition at 5 µg/disc (Pichia kudriavzevii [22]): 15 mm; zone of inhibition at 5 µg/disc (Candida albicans [23]): 12 mm; zone of inhibition at 5 µg/disc (Candida albicans [24]): 23 mm; MIC (Pichia kudriavzevii [11]): 0.25 µg/mL (≈ 0.271 µM); MIC (Candida albicans [12]): 0.5 µg/mL (≈ 0.541 µM); MIC (Candida albicans [13]): 0.5 µg/mL (≈ 0.541 µM)
25 | CCCCCCCCCCCCCC(=O)OC(c1ccccc1)c1cnc(SC)o1 (stereo not given) | – | – | – | – | 0 | 0 | 0 | > 32 | 0 | zone of inhibition at 300 µg/disc (Candida albicans [10]): 0 mm
26 | CCCC(O[Si](C)(C)C(C)(C)C)c1coc(C(O)c2cnco2)n1 (stereo not given) | inactive | inactive | inactive | inactive | – | – | – | – | – | –
27 | CCCCCCCCCCCCCC(=O)OC(c1ccc2ccccc2c1)c1cnc(SC)o1 (stereo not given) | – | – | – | – | – | – | – | – | – | MIC (Pichia kudriavzevii [11]): > 64 µg/mL; MIC (Candida albicans [12]): > 64 µg/mL; MIC (Candida albicans [13]): > 64 µg/mL
28 | C[C@@H](O[Si](C)(C)C(C)(C)C)[C@@H]1OC(C)(C)O[C@@H]1C[C@H](O)c1cocn1 | – | – | – | – | 10 | 9 | 0 | > 32 | 0 | zone of inhibition at 300 µg/disc (Candida albicans [10]): 0 mm
